# T cell modulator = T cell immune modulation candidate; response (vesicle binding), % at 7 µM; hit rate 0.068% among 330,000; 2C CD8+ T cell-vesicle binding, flow cytometry; active compounds read low;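 active = response, share of CD8 T cells binding vesicles, and their 90th percentile fluorescence all below set limits, cut at about 80% in these data, passing the limit was not always enough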;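 note: values below 100% mean blocked vesicle binding to the CD8+ T cells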
#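 Also added: QL9-peptide-loaded Drosophila micro-vesicles bearing Ld, ICAM-1 and B7-1; Test system: purified 2C TCR transgenic mouse naive CD8+ T cells; Measured by: cytometric PE anti-B7-1 and Alexa647 anti-CD8 signals after 1% paraformaldehyde fixation; Timing: binding step 1.5 h, 37 °C, antibody labelling 20 min, ice.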
# p-CIP stab down = p/CIP protein destabilization | Q05BA5 | F442A p/CIP-EGFP cells, EGFP fluorescence, 16 h | decrease of EGFP signal, % at 10 µM | hit rate 0.01% among 290,000 | AID 1984;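 active = EGFP signal decrease of at least 30% at 10 µM or well 3 SD below plate mean, unless failing retest; inactive = the rest, including hits failing retest or dose response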
# UBC9 SUMO inh = blocks human SUMOylation mediated by UBC9; P63279; HTRF SUMOylation assay, SAE1/SAE2 + UBC9, in vitro; inhibition, % at 35 µM; hit rate 0.36% among 290,000; AID 2006; in the data active = inhibition above about 50%, passing the limit was not always enough
# VIM-2 inhibitor = blocks Pseudomonas aeruginosa VIM-2 metallo-beta-lactamase; AID 1527; inhibition, % at 5.6 µM; hit rate 0.89% among 290,000; purified VIM-2, nitrocefin hydrolysis, epi-absorbance fluorescence;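 active = inhibition above the mean of all tested compounds plus 3 SD, cutoff set per screening run, cut at about 7.5% in these data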;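 note: red hydrolysis product quenches plate fluorescence so inhibitors raise well fluorescence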
# IMP-1 inhibitor = inhibitors of Pseudomonas aeruginosa IMP-1 metallo-beta-lactamase; hit rate 0.45% among 290,000; inhibition, % at 5.6 µM; purified IMP-1, nitrocefin hydrolysis, epi-absorbance fluorescence;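 active = inhibition above the mean plus 3 SD of all compounds in the same screening run, cut at about 4.5% in these data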
#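 System: Purified recombinant IMP-1 metallo-beta-lactamase enzyme | Measured by: Fluorescence quenching readout, ex 480/em 530 nm | Replication: Singlicate | Incubation: 15 min preincubation plus 25 min reaction at 25 °C | Evaluation: Percent inhibition from optical density relative to buffer-blank wells | Benchmarks: DMSO with and without IMP-1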
# CTSL1 counter = counter-screen for PFM18AAP inhibitors: inhibitors of F. hepatica cathepsin L1 | inhibition, % at 5.96 µM | recombinant F. hepatica cathepsin L1, Z-Leu-Arg-MCA fluorescence | hit rate 0.49% among 300,000;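 active = inhibition above the mean of all tested compounds plus 3 SD, set per screening campaign, cut at about 17% in these data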
# Numbers stand for hits; n = inactive; x = no result shown. Sampled rows, rich in hits. Any-hit rate of the full collection: about 1.9%.
SMILES,T cell modulator,p-CIP stab down,UBC9 SUMO inh,VIM-2 inhibitor,IMP-1 inhibitor,CTSL1 counter
Cc1sc(-c2ccncc2)nc1OC(=O)c1ccc(F)cc1F,n,n,n,n,10,n
CCCCC/C=C\C[C@H](O)/C=C/c1cccc(C[C@H](O)CCCCO)n1,n,n,n,n,n,41
COC(=O)CCC(=O)N1CN2CN(C(=O)CCC(=O)OC)CC([N+](=O)[O-])(C2)C1,n,n,n,n,n,18
COCCNc1c2c(c(C#N)c3nc4ccccc4n13)CCCC2,n,n,n,n,n,n
Cc1cnnc2c1-c1nonc1CC2,n,n,n,n,4.5,n
O=c1c(N2CCOCC2)nsn1Cc1ccccc1,n,n,n,n,6.0,n
Cc1ccc(-n2c(SCC(=O)N3CCCCC3)nc(O)c(Cc3ccccc3)c2=O)cc1,n,n,x,n,9.3,n
COc1ccc(-c2nn(C)c(=O)c3ccccc23)cc1NS(C)(=O)=O,n,n,n,n,n,n
CC[C@]12c3[nH]c4ccccc4c3CCN1C(=O)C(CC(=O)NCc1cccc(C(F)(F)F)c1)C[C@@H]2C(=O)N1CCN(C(=O)c2ccco2)CC1 (stereo not given in full),n,x,x,x,x,x
CCOC(=O)C1CCN(S(=O)(=O)c2ccc3c(c2)CC(C)N3C(=O)C2CCC2)CC1 (stereo not given),n,n,n,n,n,n
COc1cc(C(=O)OCC(=O)N2CCN(C(C)=O)CC2)ccc1OCC(C)C,n,x,x,x,x,n
CCOc1ccccc1NC(=O)CNC(=O)CNC(=O)Cc1ccccc1,n,n,n,n,n,n
Cn1c(=O)c2c(nc(SCC(=O)N3CCCCCC3)n2C)n(C)c1=O,n,n,n,n,n,n
Cc1cc(-c2n[nH]c(=S)n2CC(C)C)cs1,n,n,n,8.6,n,n
COc1ccc(NC(=O)CCNS(=O)(=O)c2ccc(C)c(C)c2)cc1OC,n,n,n,n,n,n
CCCCn1c(-c2csc(CCC)c2)n[nH]c1=S,n,n,n,n,n,n
CCCC(C)C(=O)Nc1nc(C)c(-c2csc(Nc3cc(Cl)ccc3C)n2)s1 (stereo not given),n,n,n,n,9.9,n
CN(C)C(=O)c1cn(N(C)c2ncc(C(F)(F)F)cc2Cl)c(=O)c2ccccc12,n,n,n,n,n,n
Cc1ccc(C)c(NC(=O)/C(C#N)=C/c2cn(CC(=O)NCc3ccco3)c3ccccc23)c1,n,n,53.7,n,n,n
N#Cc1sc2nc3c(cc2c1N)CCCC3,n,n,n,n,16.6,n
COc1ccc2c(c1OC)c(=O)n1c3ccc(OC(C)C(=O)NCCCN4CCOCC4)cc3c3ccnc2c31 (stereo not given),n,n,n,11,n,n
O=C(CNC(=O)c1ccc(F)cc1)Nc1ccccc1C(F)(F)F,n,n,n,n,n,n
Cn1c(CNC(=O)CNC(=O)c2ccc(F)cc2)cc(=O)n(C)c1=O,0.0,n,n,n,n,n
Clc1cccc(C2Nc3cccc4cccc(c34)N2)c1,n,n,n,n,n,n
CCN1C(=NCC(C)C)N[C@@H](c2cccc(F)c2)C(C(=O)OC)=C1C,n,n,n,n,n,n
SMILES,T cell modulator,p-CIP stab down,UBC9 SUMO inh,VIM-2 inhibitor,IMP-1 inhibitor,CTSL1 counter
CCCOc1ccc(N2C(=O)CC(N(C(=O)c3ccco3)c3ccc(OCCC)cc3)C2=O)cc1 (stereo not given),0.0,n,n,n,n,n
COc1ccc(/C=C2\Sc3ccc(C(=O)NCCCN4CCCC4)cc3N(C)C2=O)cc1OC,n,n,n,11,n,n
O=C(NNC(=S)NCCc1ccccc1)c1ccc(Br)s1,n,n,n,n,n,18
COC(=O)/C(=C/c1ccco1)NC(=O)c1ccccc1,n,n,n,n,n,n
O=C(CN1C(=O)/C(=C/c2cccc(Cl)c2)SC1=S)NC1C=CS(=O)(=O)C1 (stereo not given),n,n,n,n,n,n
Cc1cccc2cc3c(NC(=O)C(C)(C)C)nn(CC(C)C)c3nc12,n,n,n,n,n,n
